An excerpt weighted towards active compounds, which were near 1.7% of everything screened.
SUMO1 PPI mod: alters human SUMO1 binding to SIM partners | P63165 | SUMO1 binding to a labelled peptide, TR-FRET, 1 h | inhibition, % at 20 µM | hit rate 0.33% among 360,000; in the data active means inhibition above about 37%
Target sequence (P63165 whole entry, looked up): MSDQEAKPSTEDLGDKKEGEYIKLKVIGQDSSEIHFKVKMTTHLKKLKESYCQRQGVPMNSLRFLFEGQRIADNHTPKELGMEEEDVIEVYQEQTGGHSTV
Scp1 inh: Scp-1 (human) phosphatase inhibition. Recombinant Scp1, phosphopeptide, malachite green phosphate absorbance. hit rate 0.88% among 340,000. inhibition, % at 20 µM. Q9GZU7. AID 493091;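 active means inhibition above about 50% at 20 µM, limit read from the data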;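 further: plate controls were DMSO wells with enzyme for no effect and wells lacking enzyme for full effect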
Target sequence (Q9GZU7 76-261 limits assumed): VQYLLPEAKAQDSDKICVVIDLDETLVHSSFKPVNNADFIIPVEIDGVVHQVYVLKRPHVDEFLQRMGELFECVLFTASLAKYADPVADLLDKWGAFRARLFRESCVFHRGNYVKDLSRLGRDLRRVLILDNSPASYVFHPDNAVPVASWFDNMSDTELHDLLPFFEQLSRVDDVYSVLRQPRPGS
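Test system: SCP-1 phosphatase catalytic domain, residues 76-261; measured by: colorimetric phosphate reagent with accelerator and stabiliser, absorbance at 630 nm; timing: enzyme reaction 45 min at room temperature, colour 5 min, stabilisation 30 min; also added: Phosphorylated 17-residue peptide substrate; compound dosing: one concentration, 20 µM, with 1.0% DMSO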
LMPTP inh: blocks human LMPTP phosphatase; P24666; recombinant LMPTP-A, OMFP fluorogenic substrate, fluorescence intensity; inhibition, % at 20 µM; hit rate 0.22% among 360,000;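 active means compounds that cut the enzyme signal by at least half of the control window in the single-dose screen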;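 further: plate controls were DMSO wells with enzyme plus substrate for no effect and substrate without enzyme for full effect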
Target sequence (P24666 whole entry, looked up): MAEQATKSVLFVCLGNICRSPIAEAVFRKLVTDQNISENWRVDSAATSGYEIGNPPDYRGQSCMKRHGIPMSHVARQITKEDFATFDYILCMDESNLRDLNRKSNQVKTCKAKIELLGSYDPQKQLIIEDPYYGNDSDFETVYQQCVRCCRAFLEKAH
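Material: LMPTP-A; amount: 0.625 nM enzyme; doses: single 20 µM dose; times: reaction 50 min, room temperature, dark; technique: fluorescence intensity of OMFP turnover product; benchmarks: no-enzyme and uninhibited controls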
STEP block: blocks human striatal-enriched tyrosine phosphatase; hit rate 0.25% among 360,000; inhibition, % at 20 µM; recombinant STEP, OMFP fluorogenic substrate, fluorescence;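 active means inhibition at 20 µM, scaled per plate between control wells, above about 37%, limit read from the data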;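 further: 0% = DMSO with enzyme and substrate and 100% = substrate only without enzyme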
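System: STEP (striatal-enriched tyrosine phosphatase) enzyme, cell-free; medium: Bis-Tris pH 6.0 buffer with DTT, detergent; dosing: 20 µM, 1% DMSO; times: reaction 20 min, ambient temperature; detection: fluorescence, 480/540 nm; read-out basis: normalized % inhibition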
DNMT1 block: blocks human DNA methyltransferase DNMT1; P26358; DNMT1 molecular beacon, Hinp1I cleavage, fluorescence; inhibition (reported as % activation of signal), % at 10 µM; hit rate 0.83% among 360,000; AID 588458; in the data active means inhibition above about 50%
Scp1 confirm: confirmation of human Scp-1 phosphatase inhibitors | recombinant SCP-1 catalytic domain, phosphate release, malachite green absorbance | AID 540281 | hit rate 61% among 2,500 | shares compounds with Scp1 inh | inhibition, % at 20 µM;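 further: plate controls were DMSO with enzyme for no effect and buffer wells lacking enzyme for full effect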
MG interference: counter-screen for Scp-1 inhibitors: colorimetric interference; AID 540313; apparent inhibition (interference), % at 20 µM; Colorimetric interference counterscreen, malachite green absorbance 630 nm; 2,500 tested, under 10 active; shares compounds with Scp1 inh;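 further: compounds added after enzyme reaction finished so only phosphate colour detection is probed; plate controls were DMSO wells with completed Scp-1 reaction for no effect and substrate wells lacking enzyme for full effect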
Scp1 DSF: binds human Scp-1, shifting its melting temperature | shares compounds with Scp1 inh | Recombinant SCP1, Sypro Orange thermal shift Tm | thermal shift relative to vanadate control, % at 40 µM | hit rate 25% among 1,500 | AID 540329;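 active means substances whose mean melting-temperature shift, as a percentage of the reference inhibitor's shift, reaches about 5.3%, limit read from the data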;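 further: 0% = Tm of DMSO wells and 100% = Tm with sodium orthovanadate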
DNMT1 confirm: confirmation of human DNMT1 inhibitors. shares compounds with DNMT1 block. DNMT1 molecular beacon HinP1I cleavage, fluorescence. inhibition, % at 10 µM. hit rate 8% among 2,300;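 active means average inhibition of at least 30% in the single-concentration confirmation test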
DNMT1 interf: beacon fluorescence artifact counter-screen; shares compounds with DNMT1 block; DNMT1 molecular beacon spectral interference counterscreen, fluorescence 485/520; activation (fluorescence interference), % at 10 µM; hit rate 1% among 2,300; AID 602387;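 active means activation of at least 30% at 10 µM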;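 further: DNMT1 catalytic domain with a HinP1I cleavage step and a FAM/dabcyl DNA beacon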
STEP inh conf: STEP (human) phosphatase inhibition, single concentration confirmation | shares compounds with STEP block | hit rate 32% among 520 | AID 623866 | inhibition, % at 20 µM | recombinant STEP, OMFP fluorogenic substrate, fluorescence; call rule not given here;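 further: 0% = enzyme with substrate plus DMSO and 100% = substrate without enzyme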
Starred values were filed as active, the others as inactive; . = not tested or not shown.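 How the source made its calls, unless noted: active means inhibition of at least 30% at 20 µM; inactive means the rest.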

SMILES | SUMO1 PPI mod | Scp1 inh | LMPTP inh | STEP block | DNMT1 block | Scp1 confirm | MG interference | Scp1 DSF | STEP inh conf | others
Cc1c(CC(=O)NCCCCCC(=O)O)c(=O)oc2c(C)c3oc4c(c3cc12)CCCC4 | 2.0 | 94.4* | 18.2 | 97.2* | -1.1 | 93.7* | 1.4 | -10.8 | 89.4*
CCOc1ccc(N2CC(C(=O)Nc3ccc(N4CCOCC4)cc3)CC2=O)cc1 (stereo not drawn) | -1.5 | -0.6 | -0.9 | -2.2 | -2.2 | -2.1 | -14.5 | . | .
O=C(N/N=C/c1cccc([N+](=O)[O-])c1)c1ccc(Br)cc1 | -6.8 | 98.2* | 64.9* | 72.6* | 19.8 | 85.9* | -8.5 | -1.8 | 16.5*
O=C(CSc1n[nH]c(-c2ccccc2)n1)NC(=O)NCc1ccco1 | 14.3 | 67.6* | 16.8 | 6.0 | 64.5* | 55.3* | -10.9 | 1.3 | . | DNMT1 confirm=1.9;DNMT1 interf=1.0
COc1cccc(Nc2nn3c(=O)c4ccccc4nc3s2)c1 | -7.6 | 60.4* | 17.6 | 82.1* | 18.8 | 57.9* | -1.9 | 6.1* | 47.3*
COc1ccc(S(=O)(=O)NCCN2CCOCC2)c2ccccc12 | -0.6 | -5.9 | -1.0 | 1.4 | -1.7 | . | . | . | .
O=[N+]([O-])c1ccc(C(=S)N2CCC(Cc3ccccc3)CC2)cc1 | -10.1 | -10.7 | 0.3 | -3.0 | -1.3 | . | . | . | .
CCCCn1c(N)c(-c2nc3ccccc3o2)c2c([N+](=O)[O-])nn(C)c(=O)c21 | -7.3 | 93.1* | 54.6* | 57.8* | 86.8* | 68.1* | -8.2 | 2.7 | 22.9 | DNMT1 confirm=0.3;DNMT1 interf=-1.5
Cc1cccc(OCC(=O)Nc2ccc(CN3CCOCC3)cc2)c1C | 0.6 | -6.7 | -0.1 | -0.2 | -0.5 | . | . | . | .
CNS(=O)(=O)c1cc(NC(=O)c2cncn2-c2ccccc2)ccc1C | -11.3 | -6.4 | -7.7 | -0.4 | -3.1 | . | . | . | .
O=C1c2cccc3cccc(c23)C(=O)N1c1ccc2ncccc2c1 | -27.1 | 101.4* | 37.1 | 100.2* | 3.8 | 74.0* | -19.5 | 2.0 | 8.6
COc1cccc2cc(C(=O)Nc3cccc(C)n3)c(=O)oc12 | -11.9 | 102.1* | -3.0 | 55.7* | 74.2* | 60.5* | -6.2 | -2.9 | -0.9 | DNMT1 confirm=2.4;DNMT1 interf=2.7
Cc1ccc(-c2nc3c(c(=O)c4ccccc4n3C)c(=O)n2-c2ccc(F)cc2)cc1 | -60.3 | 2.7 | -1.2 | 1.3 | 27.3 | . | . | . | .
C/C=C(\C)C(=O)Nc1cccc(C2=NOC3(C2)C[C@@H](C(N)=O)N(C(=O)c2ccccc2C(=O)c2ccccc2)C3)c1 (stereo partly drawn) | 5.1 | -3.6 | -0.9 | -1.1 | -8.7 | . | . | . | .
COc1ccc(CNC(=O)Cn2cccc2C(=O)c2ccccc2)cc1 | 2.0 | -8.0 | -0.1 | -1.1 | -0.9 | . | . | . | .
COc1ccc(N(CC(=O)NCCC2=CCCCC2)S(=O)(=O)c2c(C)[nH]c(=O)[nH]c2=O)cc1 | -2.0 | 0.2 | -2.9 | -1.3 | 1.8 | . | . | . | .
O=C(CN1C(=O)NC2(CCCCC2)C1=O)Nc1nc2c(F)cc(F)cc2s1 | 6.3 | -0.4 | 0.7 | -3.0 | -10.3 | -8.1 | -10.6 | . | .
O=C(N/N=C/c1cc(Br)c(Br)o1)c1cc2ccccc2o1 | 7.3 | 111.3* | 45.0 | 56.0* | 19.7 | 61.4* | -12.6 | -9.6 | 2.8
CC(=O)N1CCC(C(=O)NC2CCCc3c2cnn3-c2cc(F)cc(F)c2)CC1 (stereo not drawn) | -3.7 | 3.5 | -1.1 | -3.3 | 0.1 | . | . | . | .
CCc1cc(CNC(=O)c2ccc(OC3CCN(CCc4ccccc4)CC3)cc2)on1 | 4.2 | 74.5* | 11.9 | 92.5* | 20.6 | 64.8* | 4.8 | -3.0 | -6.8
Cc1ccccc1CNC(=O)C1CCC(=O)N(Cc2cccc(F)c2)C1 (stereo not drawn) | 4.4 | 0.6 | -0.9 | 1.1 | 1.9 | -12.9 | -12.9 | . | .
CC(C)[C@H](NC(=O)Cc1ccccc1)C(=O)OCc1cc(=O)n2c(n1)sc1ccccc12 | 2.7 | 76.1* | 21.8 | 4.3 | 88.0* | 58.8* | -16.1 | -8.2 | . | DNMT1 confirm=2.7;DNMT1 interf=2.7
O=C(Nc1ccccc1O)C(c1ccccc1)c1ccccc1 | -1.5 | -9.0 | -0.8 | 5.7 | -5.9 | . | . | . | .
COC(CNC(=O)C(=O)Nc1cc2c3c(c1)CC(=O)N3CCC2)OC | -0.7 | -6.3 | -0.9 | 1.7 | -5.2 | . | . | . | .
Cn1c(SCC(=O)NC(=O)NCc2ccco2)nnc1-c1ccccc1 | 9.4 | 92.2* | 46.3 | 7.3 | 85.5* | 62.0* | -16.7 | -13.0 | . | DNMT1 confirm=0.5;DNMT1 interf=1.7
SMILES | SUMO1 PPI mod | Scp1 inh | LMPTP inh | STEP block | DNMT1 block | Scp1 confirm | MG interference | Scp1 DSF | STEP inh conf | others
COc1ccc(NC(=O)NNC(=O)c2ccc(-c3ccccc3)cc2)cc1 | 15.1 | 88.4* | 29.5 | 40.0* | 48.5 | 45.8* | -14.0 | -15.3 | 21.0
O=C1NC(c2ccc(Cl)cc2Cl)Oc2ccccc21 (stereo not drawn) | -2.9 | 0.1 | 0.0 | -5.2 | -5.2 | . | . | . | .
O=C(/C=C/c1ccc(Cl)cc1)NC(=S)Nc1ccc(C(=O)O)cc1 | -6.5 | 96.5* | 67.4* | 92.4* | 2.0 | 88.0* | -7.9 | -1.5 | 50.1*
COc1ccc(-c2cnnc(N/N=C/c3ccc(-c4ccc([N+](=O)[O-])cc4)o3)n2)cc1 | -8.8 | 107.5* | 57.2* | 50.3* | 1.9 | 49.2* | -4.9 | 4.2 | 5.0
Cc1ccc(NC(=O)COc2coc(CN3CCc4ccccc43)cc2=O)cc1Cl | 5.8 | 59.2* | 18.9 | 4.3 | 59.2* | 55.0* | -25.2 | 1.9 | . | DNMT1 confirm=0.9;DNMT1 interf=2.6
CCc1ccc(OCc2ccc(C(=O)OC)o2)cc1 | 5.9 | 5.3 | 1.2 | 1.1 | 1.5 | . | . | . | .
CC(C)=CCn1c2ccc(NC(=O)NCc3ccc(F)cc3)cc2c(=O)n1C | -1.8 | . | 0.1 | 2.2 | -2.6 | . | . | . | .
CCN1CCN(C(=S)Nc2ccc(Cl)c(Cl)c2)CC1 | 1.8 | -2.1 | -3.3 | 3.8 | -0.5 | . | . | . | .
O=C(/C=C/c1ccccc1Cl)Nc1ccc2c(c1)C(=O)NC2=O | 36.8 | 101.1* | 70.6* | 94.7* | 65.2* | 84.7* | -11.2 | 6.8* | 19.5 | DNMT1 confirm=6.2;DNMT1 interf=2.5
O=C(Nc1cccc(-c2nc3ncccc3o2)c1)c1sc2cc(Cl)ccc2c1Cl | 4.1 | 94.9* | 50.6* | 89.9* | 16.1 | 57.1* | -12.3 | -12.5 | -0.4
